Assays:
[1] = target: T1, Adenosine receptor A1 (Bos taurus) (UniProt P28190); assay: Displacement of [3H]CHA from adenosine A1 receptor in bovine cortical membrane at 10 uM; assay type: cell membranes
T1 sequence (whole entry): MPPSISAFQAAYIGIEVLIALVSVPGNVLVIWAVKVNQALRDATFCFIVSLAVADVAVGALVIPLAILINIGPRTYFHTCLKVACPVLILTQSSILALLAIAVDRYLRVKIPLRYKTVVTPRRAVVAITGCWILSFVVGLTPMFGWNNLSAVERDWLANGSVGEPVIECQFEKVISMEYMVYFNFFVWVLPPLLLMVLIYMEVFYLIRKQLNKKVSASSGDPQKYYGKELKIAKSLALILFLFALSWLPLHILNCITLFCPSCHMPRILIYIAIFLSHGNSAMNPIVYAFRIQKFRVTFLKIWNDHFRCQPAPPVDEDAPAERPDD
Procedure, shortened: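 Competition against [3H]CHA (31 Ci/mmol) for A1 sites in bovine cortical membranes. Compounds dissolved in DMSO, final DMSO ≤2%.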

[2] = tested on: Adenosine receptor A2a (Bos taurus); assay: Displacement of [3H]-CGS- 21680 from adenosine A2a receptor in bovine striatal membrane at 10 uM.; conditions: Striatum
[3] = target: Adenosine receptor A2a (Bos taurus); assay: Displacement of [3H]-CGS- 21680 from adenosine A2a receptor of bovine striatal membrane
Adenosine receptor A1 [4] = target: T2, Adenosine receptor A1 (Bos taurus, UniProt P28190); assay: Displacement of [3H]CHA from adenosine A1 receptors was determined in bovine cortical membranes; assay type: cell membranes
T2 sequence (P28190 whole entry): T1 sequence (whole entry)
Procedure, shortened: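 A1 affinity measured by displacement of [3H]CHA (31 Ci/mmol) from bovine cortical membranes. Compounds in DMSO, final ≤2%. At least six concentrations spanning 3 orders of magnitude were used. Ki is the mean ± SEM of four separate assays, each run in triplicate.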

Adenosine receptor A1 [5] = target: T2, Adenosine receptor A1; assay: Intrinsic activity towards Adenosine A1 receptor as displacement of [3H]DPCPX from bovine cortical membranes with 1 mM GTP
Procedure, shortened: (§1)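 A1 binding in bovine cortical membranes with [3H]DPCPX as radioligand. Run with 1 mM GTP and without GTP, and the GTP shift was taken from comparing the two conditions. Compounds in DMSO, final ≤2%.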

Adenosine receptor A1 [6] = target: T2, Adenosine receptor A1; assay: Intrinsic activity towards Adenosine A1 receptor as displacement of [3H]DPCPX from bovine cortical membranes without GTP; procedure, shortened: as §1
[7] = target: T1, Adenosine receptor A1 (Bos taurus); assay: GTP shift for Adenosine A1 receptor; assay type: functional; procedure, shortened: as §1
[8] = tested on: Adenosine receptor A3 (Bos taurus); assay: Displacement of [125 I]AB-MECA from adenosine A3 receptor in bovine cortical membranes at 1 uM
Adenosine receptor A1 [9] = target: T2, Adenosine receptor A1; assay: Intrinsic activity towards Adenosine A1 receptor using [3H]DPCPX from bovine cortical membranes without GTP; procedure, shortened: as §1

`Oc1cnnc2nc3ccccc3n12` gave an inhibition [1] of 34% and an inhibition [2] of 0%.

`Oc1c(-c2ccsc2)nnc2nc3ccccc3n12` was tested, and the Ki [3] was 5000 nM and the Ki (Adenosine receptor A1 [4]) was 119 nM.

With `Oc1ccc(-c2nnc3nc4ccccc4n3c2O)cc1O` the Ki [3] was 3500 nM and the Ki (Adenosine receptor A1 [4]) was 470 nM.

In the case of `Cn1c2ccccc2n2c(=O)c(-c3cccs3)nnc12`, the inhibition [2] is reported as 19% and the Ki (Adenosine receptor A1 [4]) is reported as 233 nM.

In the case of `O=c1c(-c2ccc(O)cc2)nnc2n(Cc3ccccc3)c3ccccc3n12`, the Ki (Adenosine receptor A1 [4]) is reported as 344 nM.

`Cn1c2ccccc2n2c(=O)c(-c3ccc(Cl)cc3)nnc12` was tested, and the inhibition [1] was 66% and the inhibition [2] was 0%.

`O=c1c(-c2ccsc2)nnc2n(Cc3ccccc3)c3ccccc3n12` showed an inhibition [2] of 60% and a Ki (Adenosine receptor A1 [4]) of 446 nM.

`COc1ccc(-c2nnc3nc4ccccc4n3c2O)cc1OC` showed an inhibition [2] of 35% and a Ki (Adenosine receptor A1 [4]) of 1780 nM.

Compound `C[C@H](Cc1ccccc1)Nc1ncnc2c1ncn2[C@@H]1O[C@H](CO)[C@@H](O)[C@H]1O` [(R)-PIA] has a Ki (Adenosine receptor A1 [5]) of 19.9 nM and a Ki (Adenosine receptor A1 [6]) of 4.2 nM.

With `Cc1nnc2nc3ccccc3n2c1O` the inhibition [2] was 39% and the Ki (Adenosine receptor A1 [4]) was 3900 nM.

In the case of `O=c1c(-c2ccco2)nnc2n(-c3ccccc3)c3ccccc3n12`, the Ki (Adenosine receptor A1 [4]) is reported as 315 nM.

`O=c1c(-c2ccccc2)nnc2n(-c3ccccc3)c3ccccc3n12` showed a Ki (Adenosine receptor A1 [5]) of 25 nM, a Ki (Adenosine receptor A1 [6]) of 24.7 nM and a Ki (Adenosine receptor A1 [4]) of 18 nM.

`COc1ccc(-c2nnc3n(C)c4ccccc4n3c2=O)cc1` showed an inhibition [2] of 7% and a Ki (Adenosine receptor A1 [4]) of 2050 nM.

For `Cn1c2ccccc2n2c(=O)c(-c3ccc(O)c(O)c3)nnc12`, the Ki (Adenosine receptor A1 [4]) was 459 nM.

`Cn1c2ccccc2n2c(=O)c(-c3ccc(O)cc3)nnc12` was tested, and the inhibition [2] was 43% and the Ki (Adenosine receptor A1 [4]) was 206 nM.

`Cn1c2ccccc2n2c(=O)c(-c3ccccc3)nnc12` showed a Ki (Adenosine receptor A1 [5]) of 119 nM, an inhibition [2] of 25% and a GTP shift [7] of 1.3. It also gave a Ki (Adenosine receptor A1 [6]) of 93.1 nM, an inhibition [8] of 0% and a Ki (Adenosine receptor A1 [4]) of 63 nM.

In the case of `O=c1c(-c2ccccc2)nnc2n(Cc3ccccc3)c3ccccc3n12`, the Ki (Adenosine receptor A1 [5]) is reported as 184 nM, the Ki (Adenosine receptor A1 [6]) is reported as 240 nM and the Ki (Adenosine receptor A1 [4]) is reported as 274 nM.

`Oc1c(-c2cccs2)nnc2nc3ccccc3n12` showed a Ki (Adenosine receptor A1 [4]) of 293 nM.

For `COc1ccc(-c2nnc3nc4ccccc4n3c2O)cc1`, the inhibition [1] was 30% and the inhibition [2] was 16%.

For `Cc1nnc2n(C)c3ccccc3n2c1=O`, the inhibition [1] was 46% and the inhibition [2] was 0%.

For `COc1ccc(-c2nnc3n(C)c4ccccc4n3c2=O)cc1OC`, the inhibition [1] was 24% and the inhibition [2] was 18%.

Work on `O=c1c(-c2ccco2)nnc2n(Cc3ccccc3)c3ccccc3n12` yielded a Ki [3] of 1240 nM and a Ki (Adenosine receptor A1 [4]) of 990 nM.

`Oc1c(-c2ccco2)nnc2nc3ccccc3n12` showed a Ki (Adenosine receptor A1 [4]) of 261 nM.

`Oc1ccc(-c2nnc3nc4ccccc4n3c2O)cc1` gave a Ki (Adenosine receptor A1 [4]) of 249 nM.

`Oc1c(-c2ccccc2)nnc2nc3ccccc3n12` gave a Ki (Adenosine receptor A1 [9]) of 141 nM, a Ki (Adenosine receptor A1 [5]) of 197 nM and a Ki (Adenosine receptor A1 [4]) of 85 nM.

`Cn1c2ccccc2n2c(=O)c(-c3ccco3)nnc12` showed a Ki [3] of 6300 nM and a Ki (Adenosine receptor A1 [4]) of 813 nM.

For `Oc1c(-c2ccc(Cl)cc2)nnc2nc3ccccc3n12`, the inhibition [1] was 44% and the inhibition [2] was 8%.

Work on `Cn1c2ccccc2n2c(=O)cnnc12` yielded an inhibition [1] of 0% and an inhibition [2] of 8%.

Compound `Cn1c2ccccc2n2c(=O)c(-c3ccsc3)nnc12` has an inhibition [2] of 55% and a Ki (Adenosine receptor A1 [4]) of 78 nM.

From ChEMBL document CHEMBL1134334, “3-Aryl[1,2,4]triazino[4,3-a]benzimidazol-4(10H)-ones: a new class of selective A1 adenosine receptor antagonists” (J Med Chem, 2001)
